For six molecules, IC50 and Concentration ratio results are on record in ChEMBL document CHEMBL1127028, “Thromboxane receptor antagonism combined with thromboxane synthase inhibition. 5. Synthesis and evaluation of enantiomers of 8-[[(4-chlorophenyl)sulfonyl]amino]-4-(3-pyridinylalkyl)octanoic acid” (J Med Chem, 1993).

Assay [1] is filed under the species Homo sapiens. In words: Inhibition of U 46619-induced Aggregation of human Washed platelets. The assay is classed as functional. In a few lines: (§1)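 Human platelets (washed, or platelet-rich plasma) were aggregated with U 46619, a TxA2/PGH2 mimetic. The test agent was titrated against this challenge and reported as an IC50.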
The species named for assay [2] is Homo sapiens. Briefly: Inhibition of U 46619-induced Aggregation of Human Platelet-rich Plasma. The class given is functional. Put shortly: as §1
Another assay deals with T1, Thromboxane-A synthase (Homo sapiens, UniProt P24557).
T1 sequence (P24557 whole entry): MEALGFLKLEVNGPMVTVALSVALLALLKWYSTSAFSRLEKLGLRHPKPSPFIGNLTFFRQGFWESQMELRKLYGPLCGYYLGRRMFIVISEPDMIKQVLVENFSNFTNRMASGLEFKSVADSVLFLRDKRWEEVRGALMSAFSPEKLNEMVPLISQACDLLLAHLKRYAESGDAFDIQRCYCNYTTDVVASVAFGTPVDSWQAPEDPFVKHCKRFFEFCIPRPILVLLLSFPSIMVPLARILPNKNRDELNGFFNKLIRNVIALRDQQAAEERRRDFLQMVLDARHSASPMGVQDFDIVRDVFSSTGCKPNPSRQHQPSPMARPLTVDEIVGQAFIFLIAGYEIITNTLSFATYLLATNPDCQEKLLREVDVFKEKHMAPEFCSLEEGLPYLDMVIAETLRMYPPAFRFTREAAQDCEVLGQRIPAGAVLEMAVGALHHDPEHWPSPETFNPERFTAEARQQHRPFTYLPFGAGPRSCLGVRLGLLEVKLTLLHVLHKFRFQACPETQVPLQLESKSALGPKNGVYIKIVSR
In words: In vitro inhibition of thromboxane synthetase in microsomal platelet preparation.

The test system of assay [3] is Cavia porcellus. Briefly: Ex vivo Inhibition of U 46619-induced aggregation of guinea pig platelets at the dose of 3 mg/Kg po per hour expressed as concentration ratio (EC50 of drug/EC50 of control). The assay is classed as functional. Put shortly: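 Oral dosing of guinea pigs at 3 mg/kg, blood drawn 1 h later, then ex vivo U 46619-induced platelet aggregation measured. Concentration ratio is EC50 of U 46619 for the treated group over EC50 for vehicle controls (n = 22). 4–6 animals per group; values are mean ± SEM.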

Assay [4] is filed under the species Homo sapiens. In words: Inhibition of U 46619-induced Aggregation of Human Washed Platelets. The assay is classed as functional. In a few lines:
as §1

Assay [5] concerns Cavia porcellus. In words: Ex vivo Inhibition of U 46619-induced aggregation of guinea pig platelets at the dose of 10 mg/Kg po per hour expressed as concentration ratio (EC50 of drug/EC50 of control). The assay is classed as functional. Put shortly:
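Guinea pigs dosed orally at 10 mg/kg; blood sampled 1 h post-dose and platelet aggregation induced ex vivo with U 46619. Result given as concentration ratio, EC50 of U 46619 in drug-treated animals divided by EC50 in vehicle controls (vehicle n = 22). Groups of 4–6 animals; mean ± SEM.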

Consider `O=C(O)CC[C@@H](CCCCNS(=O)(=O)c1ccc(Cl)cc1)CCOc1cccnc1`, for which the IC50 in the assay listed under Homo sapiens [1] came out at 9 nM; in the assay listed under Homo sapiens [2], 0.53 nM; against Thromboxane-A synthase, 13 nM. The Concentration ratio in the assay with Cavia porcellus [3] came to 66.

Consider `O=C(O)CCC(CCCCNS(=O)(=O)c1ccc(Cl)cc1)CCOc1cccnc1` (stereo unspecified), for which the IC50 in the assay filed under Homo sapiens [2] was 0.28 nM; against Thromboxane-A synthase, 2.6 nM. Also, in the assay with Cavia porcellus [3], the Concentration ratio is given as above 100.

`O=C(O)CC[C@H](CCCCNS(=O)(=O)c1ccc(Cl)cc1)CCCc1cccnc1`: the values for the IC50 in the assay filed under Homo sapiens [4], in the assay listed under Homo sapiens [2] and on Thromboxane-A synthase were 11 nM, 0.38 nM and 5 nM, respectively. The Concentration ratio with Cavia porcellus [5] is given as 43.

With `O=C(O)CC[C@@H](CCCCNS(=O)(=O)c1ccc(Cl)cc1)CCCc1cccnc1`, the values for the IC50 in the assay filed under Homo sapiens [1], in the assay listed under Homo sapiens [2] and against Thromboxane-A synthase were 26 nM, 0.55 nM and 4.5 nM, respectively. The Concentration ratio with Cavia porcellus [5] worked out at 54.

In turn, `O=C(O)CCC(CCCCNS(=O)(=O)c1ccc(Cl)cc1)CCCc1cccnc1` (stereo unspecified) came in with an IC50 in the assay listed under Homo sapiens [2] of 0.39 nM. Also, in the assay with Cavia porcellus [5], the Concentration ratio was 27.

Consider `O=C(O)CC[C@H](CCCCNS(=O)(=O)c1ccc(Cl)cc1)CCOc1cccnc1`, for which the IC50 in the assay filed under Homo sapiens [1] stood at 10 nM; in the assay listed under Homo sapiens [2], 0.32 nM; at Thromboxane-A synthase it was 3.5 nM. Also, in the assay on Cavia porcellus [3], the Concentration ratio amounted to 90.
